Results taken from the M2OR odorant receptor database.

Tests used:
Conditions in all cases: stereoisomer not certain
OR11H7 (Homo sapiens) = OR11H7 (Homo sapiens) (UniProt Q8NGC8)
Summary of the method: (§1)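 Transient luciferase assays in mammalian cell lines were common, though methods varied by source. The values come from published papers and their supplementary material, with extra details from the original authors when needed. Responsive refers to a measured signal the original authors judged statistically different from baseline, and non-responsive (inactive) to the remainder.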

OR12D1 (Homo sapiens) = OR12D1 (Homo sapiens) (UniProt P0DN82)
OR12D1 (Homo sapiens), sequence (P0DN82 as listed by the source): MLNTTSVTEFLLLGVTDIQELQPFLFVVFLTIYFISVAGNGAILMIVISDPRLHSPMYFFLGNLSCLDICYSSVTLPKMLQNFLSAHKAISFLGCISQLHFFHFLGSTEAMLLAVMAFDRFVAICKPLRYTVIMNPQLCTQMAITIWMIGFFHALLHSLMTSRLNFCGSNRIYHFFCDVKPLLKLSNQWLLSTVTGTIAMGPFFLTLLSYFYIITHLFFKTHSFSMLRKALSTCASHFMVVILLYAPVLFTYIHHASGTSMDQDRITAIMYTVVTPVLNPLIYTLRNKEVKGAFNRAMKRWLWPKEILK
Summary of the method: as §1

OR13C7 (Homo sapiens) = OR13C7 (Homo sapiens) (UniProt P0DN81)
OR13C7 (Homo sapiens), sequence (P0DN81 whole entry): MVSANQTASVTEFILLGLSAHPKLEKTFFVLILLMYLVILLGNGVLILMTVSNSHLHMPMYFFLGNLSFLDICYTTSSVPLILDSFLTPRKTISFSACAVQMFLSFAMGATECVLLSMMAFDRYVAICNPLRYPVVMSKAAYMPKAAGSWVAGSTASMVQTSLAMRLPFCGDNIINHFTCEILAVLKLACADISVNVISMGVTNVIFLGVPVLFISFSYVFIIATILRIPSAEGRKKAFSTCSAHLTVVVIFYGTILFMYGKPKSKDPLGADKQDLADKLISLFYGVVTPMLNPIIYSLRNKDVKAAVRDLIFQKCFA
Summary of the method: as §1

Measured: odorant receptor agonist call;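 further: active if original authors judged signal statistically different from baseline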

OR11H7 (Homo sapiens), sequence (Q8NGC8 whole entry): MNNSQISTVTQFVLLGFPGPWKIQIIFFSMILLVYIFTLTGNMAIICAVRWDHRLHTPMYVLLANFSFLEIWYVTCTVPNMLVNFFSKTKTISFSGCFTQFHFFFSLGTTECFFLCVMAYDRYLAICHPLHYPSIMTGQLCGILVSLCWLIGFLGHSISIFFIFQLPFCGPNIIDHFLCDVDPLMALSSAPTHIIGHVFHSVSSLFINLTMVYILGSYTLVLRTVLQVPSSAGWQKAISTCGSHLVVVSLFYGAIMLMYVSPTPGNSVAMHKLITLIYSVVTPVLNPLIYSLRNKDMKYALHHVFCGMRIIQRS

CC1CCCCCCCCCCCCC(=O)C1 (stereo unspecified)
inactive: OR11H7 (Homo sapiens) | OR12D1 (Homo sapiens) | OR13C7 (Homo sapiens)

CC(=O)c1c(C)c([N+](=O)[O-])c(C(C)(C)C)c([N+](=O)[O-])c1C
inactive: OR11H7 (Homo sapiens) | OR12D1 (Homo sapiens) | OR13C7 (Homo sapiens)
